Laboratory results taken from article PMC5710144 (Genes & Development, 2017).

How the values were obtained:
[1] = test system: BRWD2/PHIP CRL4 interaction; assay: MS of Flag-BRWD2/PHIP purifications after inhibitor treatment; assay type: cell-based; details: MLN4924 1 µM, 5 h
Method in brief: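 Flag-BRWD2/PHIP was purified from MNase-digested chromatin of HEK293 TRex cells expressing Flag-BRWD2/PHIP, with parental HEK293 TRex cells as the control. MLN4924 (1 µM) was added 5 h before harvest where indicated. Immunoprecipitated complexes were prepared for MS and analysed by MS.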

[2] = test system: CUL4A / DDB1 association with BRWD2/PHIP; assay type: cell-based; details: MLN4924 1 µM
Method in brief: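 In HEK293 TRex cells expressing Flag-BRWD2/PHIP, MLN4924 (1 µM) was added 5 h before harvest. Flag purifications were made from MNase-digested chromatin. Inputs and immunoprecipitates were probed by immunoblot with antibodies to CUL4A, DDB1 and Flag-M2.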

BRWD2/PHIP association with Nedd8-binding protein UBXD7 (UBXN7) [1]: disrupts BRWD2/PHIP association | interaction with chromatin remodelers and histone-binding proteins (CHD4, PHF6, FACT) [1]: not altered
SMILES: NS(=O)(=O)OC[C@@H]1C[C@@H](n2ccc3c(N[C@H]4CCc5ccccc54)ncnc32)C[C@@H]1O [MLN4924]
BRWD2/PHIP association with CSN complex [1]: disrupts BRWD2/PHIP association | BRWD2/PHIP association with CUL4A and DDB1 ([2]; 5 h): still occurs | CUL4A level / CUL4A interaction with BRWD2/PHIP ([2]; 5 h): slightly reduced | Nedd8 attachment to CUL4 ([2]; added 5 h prior to harvesting, HEK293): blocks Nedd8 attachment to CUL4
